Key:
[1] = target: T1, Solute carrier family 22 member 1 (Homo sapiens, UniProt O15245); experiment: (§1) Inhibition of human OCT1 expressed in HEK293 cells assessed as decrease in uptake of ASP+ after 2 mins by fluorescence assay; format: cell-based
T1 sequence (O15245 whole entry): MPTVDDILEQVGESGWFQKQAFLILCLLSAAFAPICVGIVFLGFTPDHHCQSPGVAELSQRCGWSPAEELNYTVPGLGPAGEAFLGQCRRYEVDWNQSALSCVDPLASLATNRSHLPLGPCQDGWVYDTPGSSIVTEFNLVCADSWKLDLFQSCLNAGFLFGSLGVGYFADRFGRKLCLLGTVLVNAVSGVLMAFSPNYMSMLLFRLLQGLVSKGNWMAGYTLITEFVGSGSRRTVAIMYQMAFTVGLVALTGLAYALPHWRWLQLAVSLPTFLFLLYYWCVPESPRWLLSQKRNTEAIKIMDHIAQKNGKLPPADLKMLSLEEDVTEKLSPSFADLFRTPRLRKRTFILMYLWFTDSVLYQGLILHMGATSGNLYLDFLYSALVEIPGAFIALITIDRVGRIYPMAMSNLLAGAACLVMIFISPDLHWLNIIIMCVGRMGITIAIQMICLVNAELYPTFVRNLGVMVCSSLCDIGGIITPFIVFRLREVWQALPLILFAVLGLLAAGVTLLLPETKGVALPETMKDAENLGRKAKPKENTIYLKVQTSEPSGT
In short: (§2)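 Human OCT1-overexpressing HEK-293 cells (48 h growth, ~90% confluent) were incubated 2 min at 37°C in HBSS with 2 µM ASP+ and serially diluted inhibitor. IC50 was obtained by curve fitting.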

[2] = target: T1, Solute carrier family 22 member 1; experiment: Competitive inhibition of human OCT1 expressed in HEK293 cells assessed as decrease in uptake of ASP+ after 2 mins by Lineweaver-Burk plot analysis; format: cell-based; settings: hek293, 2 min
In short: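 HEK-293 cells stably overexpressing human OCT1 (kept in DMEM, 10% FBS, 75 µg/ml hygromycin B) were grown 48 h to ~90% confluence. They were exposed for 2 min at 37°C to HBSS with serial dilutions of ASP+ plus inhibitor at 4 fixed concentrations. Fluorescence was read at ex 485/em 585 nm. Reciprocal uptake at each inhibitor level was fitted by linear regression.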

OCT1 (SLC22A1) = target: T2, OCT1 (SLC22A1) (Homo sapiens, UniProt O15245); experiment: as §1; format: cell-based; settings: human, HEK293 cells that express human OCT1, probe ASP+; in short: as §2
T2 sequence (O15245 whole entry): T1 sequence (O15245 whole entry)

[3] = target: T1, Solute carrier family 22 member 1; experiment: Inhibition of human OCT1 expressed in HEK293 cells assessed as decrease in uptake of YM155 after 1 min
[4] = target: T1, Solute carrier family 22 member 1; experiment: Competitive inhibition of human OCT1 expressed in HEK293 cells assessed as decrease in uptake of ASP+ after 2 mins by Lineweaver-Burk plot analysis; settings: hek293, 2 min
[5] = target: T1, Solute carrier family 22 member 1; experiment: Ratio of Kii for human OCT1-ASP+-inhibitor complex to Kis for human OCT1-inhibitor complex by Lineweaver-Burk plot analysis

SMILES	IC50 [1]	other results
c1ccc(CC2NCCc3ccccc32)cc1 (centres undefined)	82.1 µM	inhibition (INH) [2]: Active
COc1cc2nc(N(C)CCCNC(=O)C3CCCO3)nc(N)c2cc1OC (centres undefined) [ALFUZOSIN]	14.9 µM	–
Oc1c(Cl)cc(Cl)cc1Sc1cc(Cl)cc(Cl)c1O [BITHIONOL]	2.23 µM	–
CCN(CC)CCNC(C(=O)OCCC(C)C)c1ccccc1 (centres undefined) [CAMYLOFIN]	9.12 µM	–
CCN(CC)CCOCCOC(=O)C1(c2ccccc2)CCCC1 [CARBETAPENTANE]	1.55 to 1.6 µM	–
COc1ccccc1OCCNCC(O)COc1cccc2[nH]c3ccccc3c12 (centres undefined) [CARVEDILOL]	3.4 to 3.43 µM	–
CN/C(=N/CCSCc1nc[nH]c1C)NC#N [CIMETIDINE]	–	inhibition at 2 min (OCT1 (SLC22A1)): 4.13%; IC50 [3]: 149 µM
Clc1cccc(Cl)c1N=C1NCCN1 [CLONIDINE]	19 µM	–
Clc1ccc(C(OCCN2CCCCC2)c2ccccc2)cc1 (centres undefined) [CLOPERASTINE]	14.9 µM	–
Cc1cc(C(C#N)c2ccc(Cl)cc2)c(Cl)cc1NC(=O)c1cc(I)cc(I)c1O (centres undefined) [CLOSANTEL]	3 µM	–
Clc1ccccc1C(c1ccccc1)(c1ccccc1)n1ccnc1 [CLOTRIMAZOLE]	12 µM	–
CNCCCN1c2ccccc2CCc2ccccc21 [DESIPRAMINE]	9.18 µM	–
COc1ccc2c(c1)[C@]13CCCC[C@@H]1[C@H](C2)N(C)CC3 [DEXTROMETHORPHAN]	10.5 µM	–
Oc1ccc(Cl)cc1Cc1cc(Cl)ccc1O [DICHLOROPHEN]	8.41 µM	–
CC(CCc1ccc(O)cc1)NCCc1ccc(O)c(O)c1 (centres undefined) [DOBUTAMINE]	4.17 µM	–
CN(C)CCC=C1c2ccccc2COc2ccccc21 [DOXEPIN]	11.2 µM	–
CCN(CC)C(C)CN1c2ccccc2Sc2ccccc21 (centres undefined) [ETHOPROPAZINE]	20.5 µM	inhibition (INH) [2]: Active; inhibition (INH) [4]: Active
COC1=CC(=O)C[C@@H](C)[C@]12Oc1c(Cl)c(OC)cc(OC)c1C2=O [GRISEOFULVIN]	7.3 µM	–
N=C(N)N/N=C/c1c(Cl)cccc1Cl [GUANABENZ]	4.85 µM	–
CN(C)CCCN1c2ccccc2CCc2ccccc21 [IMIPRAMINE]	7.95 µM	–
CC(=O)N1CCN(c2ccc(OCC3COC(Cn4ccnc4)(c4ccc(Cl)cc4Cl)O3)cc2)CC1 (centres undefined) [KETOCONAZOLE]	2.6 µM	–
CCCNCC(O)COc1ccccc1C(=O)CCc1ccccc1 (centres undefined) [PROPAFENONE]	15.5 µM	–
CCc1nc(N)nc(N)c1-c1ccc(Cl)cc1 [PYRIMETHAMINE]	13.6 µM	–
CCN(CC)CCNC(=O)c1c(C)[nH]c(/C=C2\C(=O)Nc3ccc(F)cc32)c1C [SUNITINIB]	6.1 µM	–
Nc1c2c(nc3ccccc13)CCCC2 [TACRINE]	21.7 µM	inhibition (INH) [2]: Active; inhibition (INH) [4]: Active
Cc1ncc(C[n+]2csc(CCO)c2C)c(N)n1 [THIAMINE ION]	4350 µM	inhibition at 2 min (OCT1 (SLC22A1)): -1.5%; Ratio [5]: 95.6

Reference: ChEMBL document CHEMBL4007438, “Discovery of Competitive and Noncompetitive Ligands of the Organic Cation Transporter 1 (OCT1; SLC22A1)” (J Med Chem, 2017)
